Laboratory results as given in ChEMBL document CHEMBL1142517, “Discovery of an orally bioavailable small molecule inhibitor of prosurvival B-cell lymphoma 2 proteins” (J Med Chem, 2008).

target: Apoptosis regulator Bcl-2 (Homo sapiens, UniProt P10415); experiment: Displacement of fluorescein labeled Bax peptide from Bcl2 by fluorescence polarization assay; details: not given
Sequence (P10415 whole entry): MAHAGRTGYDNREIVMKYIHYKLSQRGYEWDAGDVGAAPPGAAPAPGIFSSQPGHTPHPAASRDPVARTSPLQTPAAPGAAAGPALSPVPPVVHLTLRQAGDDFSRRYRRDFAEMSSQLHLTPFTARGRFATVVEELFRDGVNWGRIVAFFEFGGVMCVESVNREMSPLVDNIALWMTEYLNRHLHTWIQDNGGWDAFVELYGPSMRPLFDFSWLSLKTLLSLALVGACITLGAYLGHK

Compound | Ki
CN(C)CC[C@H](CSc1ccccc1)Nc1ccc(S(=O)(=O)NC(=O)c2ccc(N3CCN(CC4=C(c5ccc(Cl)cc5)CCC(C)(C)C4)CC3)cc2)cc1[N+](=O)[O-] | < 1 nM
CN(C)CC[C@H](CSc1ccccc1)Nc1ccc(S(=O)(=O)NC(=O)c2ccc(N3CCN(Cc4ccccc4-c4ccc(Cl)cc4)CC3)cc2)cc1OC(F)(F)F | < 1 nM
CN(C)CC[C@H](CSc1ccccc1)Nc1ccc(S(=O)(=O)NC(=O)c2ccc(N3CCN(CC4=C(c5ccc(Cl)cc5)CCCCC4)CC3)cc2)cc1[N+](=O)[O-] | < 1 nM
CN(C)CC[C@H](CSc1ccccc1)Nc1ccc(S(=O)(=O)NC(=O)c2ccc(N3CCN(CC4=C(c5ccc(Cl)cc5)CCOC4)CC3)cc2)cc1[N+](=O)[O-] | 2.4 nM
CN(C)CC[C@H](CSc1ccccc1)Nc1ccc(S(=O)(=O)NC(=O)c2ccc(N3CCN(CC4=C(c5ccc(Cl)cc5)CCC4)CC3)cc2)cc1[N+](=O)[O-] | < 1 nM
O=C(NS(=O)(=O)c1ccc(NCCSc2ccccc2)c([N+](=O)[O-])c1)c1ccc(N2CCN(Cc3ccccc3-c3ccc(Cl)cc3)CC2)cc1 | < 1 nM

More lines, now with the values ahead:

Ki | Compound
< 1 nM | CN(C)CC[C@H](CSc1ccccc1)Nc1ccc(S(=O)(=O)NC(=O)c2ccc(N3CCN(Cc4ccccc4-c4ccc(Cl)cc4)CC3)cc2)cc1C#N
< 1 nM | CN(C)CC[C@H](CSc1ccccc1)Nc1ccc(S(=O)(=O)NC(=O)c2ccc(N3CCN(CC4=C(c5ccc(Cl)cc5)CCCC4)CC3)cc2)cc1[N+](=O)[O-]
< 1 nM | CN(C)CC[C@H](CSc1ccccc1)Nc1ccc(S(=O)(=O)NC(=O)c2ccc(N3CCN(C/C4=C(\c5ccc(Cl)cc5)CCCCCC4)CC3)cc2)cc1[N+](=O)[O-]

system: not listed separately; experiment: Cytotoxicity against IL3-dependent mouse FL5.12 cells overexpressing human Bcl-XL assessed as cell viability after 24 hrs by MTS assay in absence of serum; type: functional, cell-based; details: FL5.12, 24 h
Procedure, shortened: (§1)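 Mouse FL5.12 cells transfected with Bcl-XL or Bcl-2, deprived of IL-3 (no FBS or WEHI-3B conditioned medium) for 2 days. Then moved to serum-free gelatin medium (3.4 mg/mL bovine gelatin) with serially diluted compound for 24 h. Viability by MTS or CellTiter-Glo. Determinations in duplicate.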

Compound | EC50
CN(C)CC[C@H](CSc1ccccc1)Nc1ccc(S(=O)(=O)NC(=O)c2ccc(N3CCN(Cc4ccccc4-c4ccc(Cl)cc4)CC3)cc2)cc1C#N | 225 nM
CN(C)CC[C@H](CSc1ccccc1)Nc1ccc(S(=O)(=O)NC(=O)c2ccc(N3CCN(CC4=C(c5ccc(Cl)cc5)CCC(C)(C)C4)CC3)cc2)cc1[N+](=O)[O-] | 0.9 nM
CN(C)CC[C@H](CSc1ccccc1)Nc1ccc(S(=O)(=O)NC(=O)c2ccc(N3CCN(Cc4ccccc4-c4ccc(Cl)cc4)CC3)cc2)cc1OC(F)(F)F | 805 nM
CN(C)CC[C@H](CSc1ccccc1)Nc1ccc(S(=O)(=O)NC(=O)c2ccc(N3CCN(CC4=C(c5ccc(Cl)cc5)CCCCC4)CC3)cc2)cc1[N+](=O)[O-] | 5 nM
CN(C)CC[C@H](CSc1ccccc1)Nc1ccc(S(=O)(=O)NC(=O)c2ccc(N3CCN(CC4=C(c5ccc(Cl)cc5)CCOC4)CC3)cc2)cc1[N+](=O)[O-] | 55 nM
CN(C)CC[C@H](CSc1ccccc1)Nc1ccc(S(=O)(=O)NC(=O)c2ccc(N3CCN(CC4=C(c5ccc(Cl)cc5)CCCC4)CC3)cc2)cc1[N+](=O)[O-] | 29 nM
CN(C)CC[C@H](CSc1ccccc1)Nc1ccc(S(=O)(=O)NC(=O)c2ccc(N3CCN(CC4=C(c5ccc(Cl)cc5)CCC4)CC3)cc2)cc1[N+](=O)[O-] | 143 nM
CN(C)CC[C@H](CSc1ccccc1)Nc1ccc(S(=O)(=O)NC(=O)c2ccc(N3CCN(C/C4=C(\c5ccc(Cl)cc5)CCCCCC4)CC3)cc2)cc1[N+](=O)[O-] | 21 nM

system: not listed separately; experiment: Cytotoxicity against IL3-dependent mouse FL5.12 cells overexpressing human Bcl2 assessed as cell viability after 24 hrs by MTS assay in absence of serum; type: functional, cell-based; details: FL5.12, 24 h; procedure, shortened: as §1

Compound | EC50
CN(C)CC[C@H](CSc1ccccc1)Nc1ccc(S(=O)(=O)NC(=O)c2ccc(N3CCN(Cc4ccccc4-c4ccc(Cl)cc4)CC3)cc2)cc1C#N | 49 nM
CN(C)CC[C@H](CSc1ccccc1)Nc1ccc(S(=O)(=O)NC(=O)c2ccc(N3CCN(CC4=C(c5ccc(Cl)cc5)CCC(C)(C)C4)CC3)cc2)cc1[N+](=O)[O-] | 0.6 nM
CN(C)CC[C@H](CSc1ccccc1)Nc1ccc(S(=O)(=O)NC(=O)c2ccc(N3CCN(Cc4ccccc4-c4ccc(Cl)cc4)CC3)cc2)cc1OC(F)(F)F | 230 nM
CN(C)CC[C@H](CSc1ccccc1)Nc1ccc(S(=O)(=O)NC(=O)c2ccc(N3CCN(CC4=C(c5ccc(Cl)cc5)CCCCC4)CC3)cc2)cc1[N+](=O)[O-] | < 1 nM
CN(C)CC[C@H](CSc1ccccc1)Nc1ccc(S(=O)(=O)NC(=O)c2ccc(N3CCN(CC4=C(c5ccc(Cl)cc5)CCOC4)CC3)cc2)cc1[N+](=O)[O-] | 33 nM
CN(C)CC[C@H](CSc1ccccc1)Nc1ccc(S(=O)(=O)NC(=O)c2ccc(N3CCN(CC4=C(c5ccc(Cl)cc5)CCCC4)CC3)cc2)cc1[N+](=O)[O-] | 11 nM
CN(C)CC[C@H](CSc1ccccc1)Nc1ccc(S(=O)(=O)NC(=O)c2ccc(N3CCN(CC4=C(c5ccc(Cl)cc5)CCC4)CC3)cc2)cc1[N+](=O)[O-] | 51 nM
CN(C)CC[C@H](CSc1ccccc1)Nc1ccc(S(=O)(=O)NC(=O)c2ccc(N3CCN(C/C4=C(\c5ccc(Cl)cc5)CCCCCC4)CC3)cc2)cc1[N+](=O)[O-] | 39 nM

system: not listed separately; experiment: Cmax in Sprague-Dawley rat at 5 mg/kg, po; type: ADME, organism-based; design: dose 5 mg/kg, route oral; details: in vivo
Procedure, shortened: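 Rats (Sprague-Dawley) given 5 mg/kg by oral gavage in 10% DMSO/PEG-400, n = 3. Serial heparinized blood samples. Plasma drug level by LC-MS/MS after acetonitrile protein precipitation, quantified by linear regression of peak-area ratio to internal standard. Concentration–time data fitted multiexponentially.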

Cmax | Compound
1150 nM | O=C(NS(=O)(=O)c1ccc(NCCSc2ccccc2)c([N+](=O)[O-])c1)c1ccc(N2CCN(Cc3ccccc3-c3ccc(Cl)cc3)CC2)cc1

system: not listed separately; experiment: AUC in Sprague-Dawley rat at 5 mg/kg, po; type: ADME, organism-based; design: dose 5 mg/kg, route oral; details: plasma
Procedure, shortened: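 Sprague-Dawley rats, single 5 mg/kg oral dose by gavage in 10% DMSO in PEG-400, n = 3. Heparinized blood taken before dosing and at set times. Plasma proteins precipitated with acetonitrile, then LC-MS/MS against spiked plasma standards with an internal standard. AUC by linear trapezoidal rule.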

AUC | Compound
2.19 µM·h | CN(C)CC[C@H](CSc1ccccc1)Nc1ccc(S(=O)(=O)NC(=O)c2ccc(N3CCN(Cc4ccccc4-c4ccc(Cl)cc4)CC3)cc2)cc1C#N
0.65 µM·h | CN(C)CC[C@H](CSc1ccccc1)Nc1ccc(S(=O)(=O)NC(=O)c2ccc(N3CCN(CC4=C(c5ccc(Cl)cc5)CCCC4)CC3)cc2)cc1[N+](=O)[O-]
10.4 µM·h | O=C(NS(=O)(=O)c1ccc(NCCSc2ccccc2)c([N+](=O)[O-])c1)c1ccc(N2CCN(Cc3ccccc3-c3ccc(Cl)cc3)CC2)cc1

system: not listed separately; experiment: Ratio of AUC for Sprague-Dawley rat at 5 mg/kg, po to EC50 for human NCI-H146 cells in presence of 10% human serum; type: functional; details: not given
Procedure, shortened: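 The cells were treated for 48 h in medium with 10% human serum, and viability was read by CellTiter-Glo luminescence.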

Compound | Ratio
CN(C)CC[C@H](CSc1ccccc1)Nc1ccc(S(=O)(=O)NC(=O)c2ccc(N3CCN(Cc4ccccc4-c4ccc(Cl)cc4)CC3)cc2)cc1C#N | 1.1
CN(C)CC[C@H](CSc1ccccc1)Nc1ccc(S(=O)(=O)NC(=O)c2ccc(N3CCN(CC4=C(c5ccc(Cl)cc5)CCCC4)CC3)cc2)cc1[N+](=O)[O-] | 25.3
O=C(NS(=O)(=O)c1ccc(NCCSc2ccccc2)c([N+](=O)[O-])c1)c1ccc(N2CCN(Cc3ccccc3-c3ccc(Cl)cc3)CC2)cc1 | 0.32

system: not listed separately; experiment: Cytotoxicity against human NCI-H146 cells assessed as cell viability after 48 hrs in presence of 10% human serum; type: functional, cell-based; details: NCI-H146, 48 h
Procedure, shortened: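 NCI-H146 SCLC cells maintained in RPMI 1640 with 10% FBS at 37 °C, 5% CO2. Treated for 48 h in medium with 10% human serum. Viability by CellTiter-Glo luminescence. Values from duplicate runs.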

Compound | EC50
CN(C)CC[C@H](CSc1ccccc1)Nc1ccc(S(=O)(=O)NC(=O)c2ccc(N3CCN(Cc4ccccc4-c4ccc(Cl)cc4)CC3)cc2)cc1C#N | 1930 nM
CN(C)CC[C@H](CSc1ccccc1)Nc1ccc(S(=O)(=O)NC(=O)c2ccc(N3CCN(CC4=C(c5ccc(Cl)cc5)CCC(C)(C)C4)CC3)cc2)cc1[N+](=O)[O-] | 98 nM
CN(C)CC[C@H](CSc1ccccc1)Nc1ccc(S(=O)(=O)NC(=O)c2ccc(N3CCN(Cc4ccccc4-c4ccc(Cl)cc4)CC3)cc2)cc1OC(F)(F)F | 5080 nM
CN(C)CC[C@H](CSc1ccccc1)Nc1ccc(S(=O)(=O)NC(=O)c2ccc(N3CCN(CC4=C(c5ccc(Cl)cc5)CCCCC4)CC3)cc2)cc1[N+](=O)[O-] | 51.9 nM
CN(C)CC[C@H](CSc1ccccc1)Nc1ccc(S(=O)(=O)NC(=O)c2ccc(N3CCN(CC4=C(c5ccc(Cl)cc5)CCOC4)CC3)cc2)cc1[N+](=O)[O-] | 266 nM
CN(C)CC[C@H](CSc1ccccc1)Nc1ccc(S(=O)(=O)NC(=O)c2ccc(N3CCN(CC4=C(c5ccc(Cl)cc5)CCCC4)CC3)cc2)cc1[N+](=O)[O-] | 25.7 nM
CN(C)CC[C@H](CSc1ccccc1)Nc1ccc(S(=O)(=O)NC(=O)c2ccc(N3CCN(CC4=C(c5ccc(Cl)cc5)CCC4)CC3)cc2)cc1[N+](=O)[O-] | 691 nM
CN(C)CC[C@H](CSc1ccccc1)Nc1ccc(S(=O)(=O)NC(=O)c2ccc(N3CCN(C/C4=C(\c5ccc(Cl)cc5)CCCCCC4)CC3)cc2)cc1[N+](=O)[O-] | 200 nM
O=C(NS(=O)(=O)c1ccc(NCCSc2ccccc2)c([N+](=O)[O-])c1)c1ccc(N2CCN(Cc3ccccc3-c3ccc(Cl)cc3)CC2)cc1 | 33000 nM

system: not listed separately; experiment: Oral bioavailability in Sprague-Dawley rat at 5 mg/kg; type: ADME, organism-based; details: in vivo

bioavailability | Compound
28% | O=C(NS(=O)(=O)c1ccc(NCCSc2ccccc2)c([N+](=O)[O-])c1)c1ccc(N2CCN(Cc3ccccc3-c3ccc(Cl)cc3)CC2)cc1
